Measurements: ChEMBL document CHEMBL1828609, “Strategies to lower the Pgp efflux liability in a series of potent indole azetidine MCHR1 antagonists” (Bioorg Med Chem Lett, 2011)

Tests used:
[1] = Apparent permeability from apical to basolateral side in MDCK cells expressing human MDR1 after 2 hrs; format: ADME, cell-based, Canis lupus familiaris; conditions: dog
Outline: (§1)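 MDR1-MDCK monolayers; apparent permeability measured in both directions (A-to-B and B-to-A) after 2 h incubation. Efflux ratio calculated as Papp(B-to-A)/Papp(A-to-B).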

[2] = Plasma concentration in wild type FVB mouse at 15 mg/kg, iv after 8 hrs; format: ADME, organism-based; design: dose 15 mg/kg, route intravenous
Outline: (§2)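 Single 15 mg/kg intravenous dose given to Pgp knockout and wild-type mice. Brain and plasma levels followed over 8 h, and brain/plasma ratios calculated at each time point.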

[3] = Ratio of drug level in brain to plasma in wild type FVB mouse after 3 hrs; format: ADME, cell-free; conditions: read-out: BPR; outline: as §2
[4] = Drug uptake in P-gp transporter knockout FVB mouse brain at 15 mg/kg, iv after 3 hrs; format: ADME, organism-based; design: dose 15 mg/kg, route intravenous; conditions: read-out: Drug uptake; outline: as §2
[5] = molecular target: Melanin-concentrating hormone receptor 1 (Rattus norvegicus, UniProt P97639); experiment: Displacement of [125I]-S36057 from rat MCH1 receptor
[6] = Apparent permeability of the compound at pH 3 to 7.4 by PAMPA method; format: ADME
[7] = Plasma concentration in wild type FVB mouse at 15 mg/kg, iv after 6 hrs; format: ADME, organism-based; design: dose 15 mg/kg, route intravenous; outline: as §2
[8] = Apparent permeability of the compound at pH 7.4 by PAMPA method; format: ADME
[9] = Drug uptake in wild type FVB mouse brain at 15 mg/kg, iv after 8 hrs; format: ADME, organism-based; design: dose 15 mg/kg, route intravenous; conditions: read-out: Drug uptake; outline: as §2
[10] = Efflux ratio of permeability from basolateral to apical over apical to basolateral side of MDCK cells expressing human MDR1 after 2 hrs; format: ADME, cell-based, Canis lupus familiaris; conditions: dog; outline: as §1
[11] = Drug uptake in wild type FVB mouse brain at 15 mg/kg, iv after 6 hrs; format: ADME, organism-based; design: dose 15 mg/kg, route intravenous; conditions: read-out: Drug uptake; outline: as §2
[12] = Plasma concentration in P-gp transporter knockout FVB mouse at 15 mg/kg, iv after 6 hrs; format: ADME, organism-based; design: dose 15 mg/kg, route intravenous; outline: as §2
[13] = Drug uptake in P-gp transporter knockout FVB mouse brain at 15 mg/kg, iv after 8 hrs; format: ADME, organism-based; design: dose 15 mg/kg, route intravenous; conditions: read-out: Drug uptake; outline: as §2
[14] = Plasma concentration in rat at 10 mg/kg, po after 4 hrs; format: ADME, organism-based; design: dose 10 mg/kg, route oral
Outline: (§3)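 Rats dosed orally at 10 mg/kg. Brain (ng/g) and plasma (ng/mL) levels taken at 4 h, giving the brain-to-plasma exposure comparison.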

[15] = molecular target: Voltage-gated inwardly rectifying potassium channel KCNH2 (Homo sapiens, UniProt Q12809); experiment: Inhibition of human ERG
[16] = Plasma concentration in P-gp transporter knockout FVB mouse at 15 mg/kg, iv after 3 hrs; format: ADME, organism-based; design: dose 15 mg/kg, route intravenous; outline: as §2
[17] = Drug uptake in P-gp transporter knockout FVB mouse brain at 15 mg/kg, iv after 1 hr; format: ADME, organism-based; design: dose 15 mg/kg, route intravenous; conditions: read-out: Drug uptake; outline: as §2
[18] = Ratio of drug level in brain to plasma in wild type FVB mouse after 8 hrs; format: ADME, cell-free; conditions: read-out: BPR; outline: as §2
[19] = Apparent permeability from basolateral to apical side in MDCK cells expressing human MDR1 after 2 hrs; format: ADME, cell-based, Canis lupus familiaris; conditions: dog; outline: as §1
[20] = Drug uptake in P-gp transporter knockout FVB mouse brain at 15 mg/kg, iv after 6 hrs; format: ADME, organism-based; design: dose 15 mg/kg, route intravenous; conditions: read-out: Drug uptake; outline: as §2
[21] = Drug uptake in wild type FVB mouse brain at 15 mg/kg, iv after 1 hr; format: ADME, organism-based; design: dose 15 mg/kg, route intravenous; conditions: read-out: Drug uptake; outline: as §2
[22] = Drug uptake in rat brain at 10 mg/kg, po after 4 hrs; format: ADME, organism-based; design: dose 10 mg/kg, route oral; conditions: read-out: Drug uptake; outline: as §3
[23] = Ratio of drug level in brain to plasma in wild type FVB mouse after 1 hr; format: ADME, cell-free; conditions: read-out: BPR; outline: as §2
[24] = Ratio of drug level in brain to plasma in P-gp transporter knockout FVB mouse after 1 hr; format: ADME, cell-free; conditions: read-out: BPR; outline: as §2
[25] = Drug uptake in wild type FVB mouse brain at 15 mg/kg, iv after 3 hrs; format: ADME, organism-based; design: dose 15 mg/kg, route intravenous; conditions: read-out: Drug uptake; outline: as §2
[26] = Plasma concentration in P-gp transporter knockout FVB mouse at 15 mg/kg, iv after 8 hrs; format: ADME, organism-based; design: dose 15 mg/kg, route intravenous; outline: as §2
[27] = Plasma concentration in wild type FVB mouse at 15 mg/kg, iv after 1 hr; format: ADME, organism-based; design: dose 15 mg/kg, route intravenous; outline: as §2
[28] = Ratio of drug level in brain to plasma in P-gp transporter knockout FVB mouse after 8 hrs; format: ADME, cell-free; conditions: read-out: BPR; outline: as §2
[29] = Plasma concentration in P-gp transporter knockout FVB mouse at 15 mg/kg, iv after 1 hr; format: ADME, organism-based; design: dose 15 mg/kg, route intravenous; outline: as §2
[30] = Ratio of drug level in brain to plasma in P-gp transporter knockout FVB mouse after 6 hrs; format: ADME, cell-free; conditions: read-out: BPR; outline: as §2
[31] = Permeability from apical to basolateral side in MDCK cells expressing human MDR1 assessed as compound recovery; format: ADME, cell-based, Canis lupus familiaris; conditions: dog, read-out: permeability
Outline: (§4)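 Bidirectional MDR1-MDCK permeability run with 2 h incubation; percent recovery of compound determined for the A-to-B and B-to-A directions.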

[32] = Ratio of drug level in brain to plasma in wild type FVB mouse after 6 hrs; format: ADME, cell-free; conditions: read-out: BPR; outline: as §2
[33] = Ratio of drug level in brain to plasma in P-gp transporter knockout FVB mouse after 3 hrs; format: ADME, cell-free; conditions: read-out: BPR; outline: as §2
[34] = Permeability from basolateral to apical side in MDCK cells expressing human MDR1 assessed as compound recovery; format: ADME, cell-based, Canis lupus familiaris; conditions: dog, read-out: permeability; outline: as §4
[35] = Plasma concentration in wild type FVB mouse at 15 mg/kg, iv after 3 hrs; format: ADME, organism-based; design: dose 15 mg/kg, route intravenous; outline: as §2
[36] = Ratio of drug level in brain to plasma in rat; format: ADME, cell-free; conditions: read-out: BPR; outline: as §3
[37] = Plasma concentration in rat at 10 mg/kg, sc after 4 hrs; format: ADME, organism-based; design: dose 10 mg/kg, route subcutaneous
Outline: (§5)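 Rat PK with subcutaneous dosing at 10 mg/kg. Brain and plasma concentrations determined 4 h after the dose.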

[38] = Drug uptake in rat brain at 10 mg/kg, sc after 4 hrs; format: ADME, organism-based; design: dose 10 mg/kg, route subcutaneous; conditions: read-out: Drug uptake; outline: as §5

Chain of Melanin-concentrating hormone receptor 1 (P97639 whole entry): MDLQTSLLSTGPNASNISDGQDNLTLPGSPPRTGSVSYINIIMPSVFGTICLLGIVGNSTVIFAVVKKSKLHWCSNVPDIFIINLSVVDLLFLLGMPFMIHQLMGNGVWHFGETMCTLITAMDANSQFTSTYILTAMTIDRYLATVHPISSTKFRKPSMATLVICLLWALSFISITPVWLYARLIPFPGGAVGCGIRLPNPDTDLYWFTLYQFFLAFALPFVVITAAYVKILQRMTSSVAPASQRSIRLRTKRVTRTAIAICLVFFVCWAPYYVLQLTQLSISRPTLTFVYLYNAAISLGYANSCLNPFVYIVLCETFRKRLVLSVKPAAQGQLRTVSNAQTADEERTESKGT
Chain of Voltage-gated inwardly rectifying potassium channel KCNH2 (Q12809 whole entry): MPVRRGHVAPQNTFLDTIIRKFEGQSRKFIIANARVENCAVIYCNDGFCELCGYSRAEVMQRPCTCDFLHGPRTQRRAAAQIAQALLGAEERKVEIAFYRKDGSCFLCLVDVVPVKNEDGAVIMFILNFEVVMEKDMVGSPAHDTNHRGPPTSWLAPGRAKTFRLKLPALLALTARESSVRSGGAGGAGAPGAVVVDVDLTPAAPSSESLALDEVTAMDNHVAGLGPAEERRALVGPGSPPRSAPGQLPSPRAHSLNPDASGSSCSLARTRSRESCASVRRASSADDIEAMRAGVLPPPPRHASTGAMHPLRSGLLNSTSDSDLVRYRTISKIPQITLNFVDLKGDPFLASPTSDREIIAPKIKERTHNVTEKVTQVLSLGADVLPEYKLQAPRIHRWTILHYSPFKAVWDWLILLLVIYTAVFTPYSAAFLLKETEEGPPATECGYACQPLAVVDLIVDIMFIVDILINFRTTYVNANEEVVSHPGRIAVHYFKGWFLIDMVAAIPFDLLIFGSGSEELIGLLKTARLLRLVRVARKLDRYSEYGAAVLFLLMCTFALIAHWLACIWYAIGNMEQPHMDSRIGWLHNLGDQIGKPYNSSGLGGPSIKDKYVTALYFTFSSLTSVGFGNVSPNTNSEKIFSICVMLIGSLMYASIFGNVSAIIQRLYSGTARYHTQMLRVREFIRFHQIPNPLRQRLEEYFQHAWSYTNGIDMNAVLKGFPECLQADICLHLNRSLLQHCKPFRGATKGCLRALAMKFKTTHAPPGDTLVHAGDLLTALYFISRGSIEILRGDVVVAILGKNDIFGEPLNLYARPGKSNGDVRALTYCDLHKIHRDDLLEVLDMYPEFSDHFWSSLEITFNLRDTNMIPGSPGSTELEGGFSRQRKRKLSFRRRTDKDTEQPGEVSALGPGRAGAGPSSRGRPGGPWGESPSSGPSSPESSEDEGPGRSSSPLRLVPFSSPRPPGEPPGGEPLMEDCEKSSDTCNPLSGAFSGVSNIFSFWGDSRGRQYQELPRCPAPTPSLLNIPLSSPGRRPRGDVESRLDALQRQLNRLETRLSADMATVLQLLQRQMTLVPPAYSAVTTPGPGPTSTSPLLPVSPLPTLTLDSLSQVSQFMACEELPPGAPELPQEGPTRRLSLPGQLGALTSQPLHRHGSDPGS

CN1CC(c2c[nH]c3cc(-n4ccc(OCc5ccccc5)cc4=O)ccc23)C1
Papp A→B at 2 h [1]: 0.2 ×10⁻⁶ cm/s
concentration at 8 h [2]: 538 ng/mL
Kp at 3 h [3]: 0.12
concentration at 3 h [4]: 1130 ng/g
Ki [5]: 11 nM
Papp [6]: 16.4 ×10⁻⁶ cm/s
concentration at 6 h [7]: 623 ng/mL
Papp [8]: 4.9 ×10⁻⁶ cm/s
concentration at 8 h [9]: 144 ng/g
efflux ratio at 2 h [10]: 144
concentration at 6 h [11]: 148 ng/g
concentration at 6 h [12]: 689 ng/mL
concentration at 8 h [13]: 1620 ng/g
concentration at 4 h [14]: 48 ng/mL
IC50 [15]: 12000 nM
concentration at 3 h [16]: 1380 ng/mL
concentration at 1 h [17]: 878 ng/g
Kp at 8 h [18]: 0.28
Papp B→A at 2 h [19]: 26.3 ×10⁻⁶ cm/s
concentration at 6 h [20]: 1580 ng/g
concentration at 1 h [21]: 143 ng/g
concentration at 4 h [22]: 11 ng/g
Kp at 1 h [23]: 0.06
Kp at 1 h [24]: 0.28
concentration at 3 h [25]: 172 ng/g
concentration at 8 h [26]: 607 ng/mL
concentration at 1 h [27]: 2280 ng/mL
Kp at 8 h [28]: 2.66
concentration at 1 h [29]: 3130 ng/mL
Kp at 6 h [30]: 2.3
recovery [31]: 72%
Kp at 6 h [32]: 0.24
Kp at 3 h [33]: 0.82
recovery [34]: 71%
concentration at 3 h [35]: 1450 ng/mL

CN1CC(c2c[nH]c3cc(-n4ccc(OCc5ccccc5F)cc4=O)ccc23)C1
Papp A→B at 2 h [1]: 0.2 ×10⁻⁶ cm/s
Ki [5]: 6.7 nM
efflux ratio at 2 h [10]: 150
concentration at 4 h [14]: 140 ng/mL
Papp B→A at 2 h [19]: 25.3 ×10⁻⁶ cm/s
concentration at 4 h [22]: 22 ng/g

CN1CC(c2c[nH]c3cc(-n4ccc(-c5ccc(Cl)cc5)cc4=O)ccc23)C1
Papp A→B at 2 h [1]: 0.9 ×10⁻⁶ cm/s
Ki [5]: 7.8 nM
efflux ratio at 2 h [10]: 60
concentration at 4 h [14]: 350 ng/mL
Papp B→A at 2 h [19]: 53.7 ×10⁻⁶ cm/s
concentration at 4 h [22]: 100 ng/g

CN1CC(c2cn(C)c3cc(-n4ccc(OCc5ccccc5)cc4=O)ccc23)C1
Kp [36]: 0.03
Ki [5]: 11 nM
concentration at 4 h [37]: 4000 ng/mL
concentration at 4 h [38]: 110 ng/g

COCCN1CC(c2c[nH]c3cc(-n4ccc(OCc5ccccc5)cc4=O)ccc23)C1
Papp A→B at 2 h [1]: 0.4 ×10⁻⁶ cm/s
Ki [5]: 5.2 nM
efflux ratio at 2 h [10]: 88
concentration at 4 h [14]: 310 ng/mL
Papp B→A at 2 h [19]: 34.1 ×10⁻⁶ cm/s
concentration at 4 h [22]: 49 ng/g

O=c1cc(OCc2ccccc2)ccn1-c1ccc2c(C3CN(CCF)C3)c[nH]c2c1
Papp A→B at 2 h [1]: 1.4 ×10⁻⁶ cm/s
Ki [5]: 4.3 nM
efflux ratio at 2 h [10]: 43
concentration at 4 h [14]: 620 ng/mL
Papp B→A at 2 h [19]: 58.9 ×10⁻⁶ cm/s
concentration at 4 h [22]: 130 ng/g

Cn1cc(C2CN(CCF)C2)c2ccc(-n3ccc(-c4ccc(F)cc4)cc3=O)cc21
Papp A→B at 2 h [1]: 7.1 ×10⁻⁶ cm/s
Kp [36]: 0.8
Ki [5]: 9 nM
efflux ratio at 2 h [10]: 6.4
concentration at 4 h [14]: 1000 ng/mL
Papp B→A at 2 h [19]: 45.4 ×10⁻⁶ cm/s
concentration at 4 h [22]: 810 ng/g

O=c1cc(OCc2ccccc2)ccn1-c1ccc2c(c1)CCN2C1CNC1
Ki [5]: 2.4 nM
concentration at 4 h [14]: 130 ng/mL
concentration at 4 h [22]: 27 ng/g

CN1CC(N2CCc3cc(-n4ccc(OCc5ccccc5)cc4=O)ccc32)C1
Papp A→B at 2 h [1]: 2.6 ×10⁻⁶ cm/s
Ki [5]: 2.5 nM
efflux ratio at 2 h [10]: 14
concentration at 4 h [14]: 500 ng/mL
Papp B→A at 2 h [19]: 36.5 ×10⁻⁶ cm/s
concentration at 4 h [22]: 780 ng/g

O=c1cc(OCc2ccccc2)ccn1-c1ccc2c(c1)CCN2C1CN(CCF)C1
Papp A→B at 2 h [1]: 17.7 ×10⁻⁶ cm/s
Ki [5]: 4.9 nM
efflux ratio at 2 h [10]: 2.2
concentration at 4 h [14]: 420 ng/mL
Papp B→A at 2 h [19]: 38.2 ×10⁻⁶ cm/s
concentration at 4 h [22]: 520 ng/g

CN1CC(N2CCc3cc(-n4ccc(-c5ccc(Cl)cc5)cc4=O)ccc32)C1
Kp [36]: > 3
Ki [5]: 4.9 nM
concentration at 4 h [14]: 190 ng/mL
concentration at 4 h [22]: 600 ng/g

O=c1cc(-c2ccc(Cl)cc2)ccn1-c1ccc2c(c1)CCN2C1CN(CCF)C1
Papp A→B at 2 h [1]: 28.9 ×10⁻⁶ cm/s
Ki [5]: 6.5 nM
efflux ratio at 2 h [10]: 1
concentration at 4 h [14]: 650 ng/mL
Papp B→A at 2 h [19]: 30.1 ×10⁻⁶ cm/s
concentration at 4 h [22]: 1100 ng/g
